Published values gathered from unrelated publications.
Cell line: NCI-H226
Read-out: cell growth or viability

COC(=O)/C=C/C=C/c1ccc2c(c1)OCO2 — IC50 (SRB): 99.1 µM
COc1ccc(C(=O)/C=C/c2cc3c(cc2Br)OCO3)cc1S(N)(=O)=O — GI50 (SRB; 48 h): 2.8 µM
CCCCc1n(Cc2ccc3ccccc3n2)cc[n+]1Cc1ccc2ccccc2n1 — TGI (SRB): 13.6 µM
O=C1NCCc2[nH]c(-c3ccncc3)cc21 — IC50: > 10 µM
COc1cc(-c2ccc(-c3ccc(C(=N)N)nc3)s2)cc(OC)c1OC — GI50 (SRB): 10.8 µM
S=C([S][Au-][P+](CCCCCC[P+]([Au-][S]C(=S)n1cccn1)(c1ccccc1)c1ccccc1)(c1ccccc1)c1ccccc1)n1cccn1 — GI50 (SRB): 6.63 µM
c1ccc2cc(Cn3cc[n+](Cc4ccc5ccccc5c4)c3)ccc2c1 — TGI (SRB): 14.3 µM
CCCCC[C@H](O)CC(=O)CCc1ccc(O)c(OC)c1 — IC50 (SRB): 145 µM
CCCc1n(Cc2ccc3ccccc3n2)cc[n+]1Cc1ccc2ccccc2c1 — TGI (SRB): 7.6 µM
COc1ccccc1/C=C/C(=O)c1ccc(OC)c(S(N)(=O)=O)c1 — GI50 (SRB; 48 h): 4 µM
NC(=O)c1cc(Cl)ccc1NC(=O)COc1ccccc1 — GI50 (SRB): > 100 µM
COc1ccc(C(=O)/C=C/c2ccccc2Br)cc1S(N)(=O)=O — inhibition (SRB; 10 µM): 79%
c1ccc(-c2n(Cc3ccc4ccccc4c3)cc[n+]2Cc2ccc3ccccc3c2)cc1 — TGI (SRB): 2.97 µM
COc1ccc(C(=O)/C=C/c2cccc(Br)c2)cc1S(N)(=O)=O — inhibition (SRB; 10 µM): 83%
COc1ccc(-c2ccc(-c3ccc(C(=N)N)nc3)s2)cc1Cl — GI50 (SRB): 1.92 µM
COc1ccc(C(=O)/C=C/c2cccc3ccccc23)cc1S(N)(=O)=O — GI50 (SRB; 48 h): 3.1 µM
CC(=O)O[C@H]1C(=O)[C@@]2(C)[C@H]([C@H](OC(=O)c3ccccc3)[C@]3(O)C[C@H](OC(=O)[C@H](O)[C@@H](NC(=O)c4ccccc4)c4ccccc4)C(C)=C1C3(C)C)[C@]1(OC(C)=O)CO[C@@H]1C[C@@H]2O — IC50 (SRB): 0.0043 µM
